SENP8 block-1: inhibitors of human SENP8 protease. Q96LD8. purified SENP8, Z-RLRGG-aminoluciferin cleavage, luminescence. inhibition, % at 10 µM. hit rate 1.2% among 330,000. AID 2540; in the data active = inhibition above about 50%
Target sequence (Q96LD8 whole entry, looked up): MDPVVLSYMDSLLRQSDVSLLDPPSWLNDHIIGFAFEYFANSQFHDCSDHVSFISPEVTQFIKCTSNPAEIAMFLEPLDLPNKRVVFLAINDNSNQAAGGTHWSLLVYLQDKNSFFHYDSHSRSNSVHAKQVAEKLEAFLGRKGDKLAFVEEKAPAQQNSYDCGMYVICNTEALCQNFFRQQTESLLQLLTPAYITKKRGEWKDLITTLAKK
SENP8 block-2: SENP8 (human) protease inhibition; recombinant SENP8, Nedd8 substrate fluorescence; inhibition, % at 20 µM; hit rate 0.64% among 360,000; in the data active = inhibition mostly above about 40%, no sharp cut-off; inactive = mostly below about 27%
SENP1 FRET inh: SENP1 (human) catalytic domain inhibition. Q9P0U3. recombinant SENP1 catalytic domain, CyPet-SUMO1-YPet FRET cleavage. inhibition, % at 10 µM. hit rate 0.21% among 360,000. AID 624204;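 active = inhibition at least 30% at 10 µM, raw YFP signal under a set limit, fluorescence ratio 0.5 to 1.5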;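 also: 0% = enzyme with DMSO and 100% = no enzyme wells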
Target sequence (Q9P0U3 419-644 limits assumed): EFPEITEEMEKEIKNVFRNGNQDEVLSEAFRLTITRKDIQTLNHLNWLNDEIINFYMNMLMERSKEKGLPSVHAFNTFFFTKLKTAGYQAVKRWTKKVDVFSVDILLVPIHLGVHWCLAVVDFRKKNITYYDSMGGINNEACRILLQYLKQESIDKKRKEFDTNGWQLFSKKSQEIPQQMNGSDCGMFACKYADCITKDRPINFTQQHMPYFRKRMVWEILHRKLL
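material = recombinant human SENP1 catalytic domain, His6-tagged | quantity = 20 pM enzyme | reagent = 25 nM SUMO1 FRET substrate | compound dosing = 10 µM single point, 0.5% DMSO | timing = 50 min enzyme reaction, room temperature, light-protected | detection = FRET, CFP and YFP emission | control set = no-enzyme low, enzyme-DMSO high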
UCH37 DUB inh: human UCH37 deubiquitinating enzyme inhibition; Q9Y5K5; purified proteasome/UCH37, Ub-AMC cleavage fluorescence; inhibition, % (no concentration beside the values); hit rate 0.33% among 330,000;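 active = mean inhibition over replicate wells above about 20%, limit read from the data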;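 also: 0% = compound-free wells with enzyme and 100% = wells lacking proteasome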
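System: Proteasome-associated human UCH37 deubiquitinase; Input: 0.15 nM proteasome in added enzyme buffer; Also added: Ub-AMC substrate from 1 µM stock; Incubation: 30 min compound-proteasome preincubation then 25 min substrate reaction, room temperature; Detection: fluorescence, ex 355 nm, em 460 nm; Read-out: % inhibition of Ub-AMC cleavage fluorescence; Benchmarks: no-proteasome and no-compound wells.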
SENP6 inh: blocks the human protease SENP6; Q9GZR1; Recombinant SENP6 catalytic domain, aminoluciferin luminescence; inhibition, % at 10 µM; hit rate 1.8% among 330,000; AID 2599;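 active = inhibition above about 50% at the single tested dose, limit read from the data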;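 also: plate controls were DMSO wells with enzyme for no effect and DMSO wells lacking enzyme for full effect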
SENP7 inh: SENP7 protease inhibition. recombinant SENP7, Z-RLRGG-aminoluciferin luminescence, 40 min. inhibition, % at 5 µM. hit rate 1.5% among 330,000. AID 434973;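 active = inhibition above about 50% at the single test dose, limit read from the data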;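 also: plate controls were DMSO with enzyme for no effect and no enzyme buffer wells for full effect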
SENP8 confirm: human SENP8 inhibition, confirmed; hit rate 40% among 6,200; AID 488912; shares compounds with SENP7 inh; inhibition, % at 12.5 µM; Recombinant SENP8, Z-RLRGG-aminoluciferin luminescence, 60 min;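 active = mean inhibition across replicates above about 50%, limit read from the data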
SENP6 conf: human SENP6 inhibition, confirmed | shares compounds with SENP7 inh | recombinant SENP6, Z-RLRGG-aminoluciferin luminescence | inhibition, % at 12.5 µM | hit rate 58% among 6,200
SENP7 conf: human SENP7 inhibition, confirmed; recombinant SENP7, Z-RLRGG-aminoluciferin luminescence, 40 min; AID 488917; hit rate 69% among 6,200; shares compounds with SENP7 inh; inhibition, % at 12.5 µM
Casp3 SENP sel: caspase-3 inhibition (SENP selectivity assay); purified caspase-3, Z-DEVD-aminoluciferin luminescence, 60 min; inhibition, % at 12.5 µM; shares compounds with SENP7 inh; hit rate 60% among 6,200;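 active = mean inhibition above about 50%, limit read from the data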;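 also: plate controls were enzyme with DMSO for no effect and wells without caspase-3 for full effect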
Target sequence (P42574 28-227 limits assumed): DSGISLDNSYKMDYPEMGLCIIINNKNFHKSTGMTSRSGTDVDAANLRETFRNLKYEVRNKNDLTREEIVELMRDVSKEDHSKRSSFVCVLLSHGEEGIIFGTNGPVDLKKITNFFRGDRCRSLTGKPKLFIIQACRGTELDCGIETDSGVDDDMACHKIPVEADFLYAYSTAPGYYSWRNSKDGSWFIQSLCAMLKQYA
SENP luc ctr: luminescence interference (SENP counter-screen); shares compounds with SENP7 inh; Pre-incubated SENP8/Z-RLRGG-aminoluciferin, luciferase luminescence interference; inhibition, % at 12.5 µM; hit rate 39% among 6,200;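 active = mean inhibition above about 50% when retested at one dose, limit read from the data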;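 also: plate controls were DMSO wells with completed reaction for no effect and substrate without enzyme for full effect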
* marks the source's active call; other numbers are inactive results; . = no result shown. Compounds with a hit are over-represented: about 2.6% of the library has one in this group of screens.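 The calls were made as follows, unless noted: active = mean inhibition above about 50% in the one-dose retest (limit read from the data); inactive = the rest.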

SMILES | SENP8 block-1 | SENP8 block-2 | SENP1 FRET inh | UCH37 DUB inh | SENP6 inh | SENP7 inh | SENP8 confirm | SENP6 conf | SENP7 conf | Casp3 SENP sel | SENP luc ctr
Cc1cc(C(=O)COc2ccccc2C(N)=O)c(C)n1C | -9 | -2 | -2 | 2 | -114 | -10 | . | . | . | . | .
CC(=NNC(=O)C1CCCN(S(=O)(=O)c2ccccc2)C1)c1ccccn1 (centres undefined) | . | . | . | 3 | . | . | . | . | . | . | .
Cc1ccc(NC(=O)c2cc(-c3ccco3)on2)cc1 | -1 | -12 | 2 | -23 | 2 | 19 | . | . | . | . | .
COc1ccc(/C=C/C(=O)c2ccccn2)cc1 | 17 | -22 | -89 | 3 | 27 | 15 | . | . | . | . | .
CC(C)(C)OC(=O)NCCC(=O)NN=Cc1cccc2nccnc12 | . | . | . | 7 | . | . | . | . | . | . | .
CC(=C\c1ccccc1)/C=C1/SC(=S)N(CCC(=O)O)C1=O | 89* | 17 | -4 | 9 | 91* | 2 | 30 | 92* | 94* | 80* | 51*
Cc1ccc(NC(=O)COc2ccccc2[N+](=O)[O-])nc1 | 50 | 4 | 0 | 3 | 72* | 70* | 15 | 42 | 81* | 79* | 7
CC(C)(C)OC(=O)N1CCC(c2c(C(=O)NCC3CCN(C4CCCC4)C3)cnn2-c2ccc(F)cc2)CC1 (centres undefined) | -11 | 22 | -6 | 0 | -15 | 56* | -15 | -10 | -10 | -3 | -12
Cc1cc(C)nc(N/C(=N\S(=O)(=O)Cc2ccccc2)Nc2ccccc2)n1 | . | . | . | 3 | . | . | . | . | . | . | .
CC(CC1(O)C(=NO)CCc2nonc21)=NO (centres undefined) | . | . | . | 5 | . | . | . | . | . | . | .
C/C(=N/NC(=O)c1ccccn1)c1ccco1 | 63* | 3 | 2 | . | 67* | 2 | 76* | 67* | 90* | 92* | 71*
NC(=NOC(=O)c1ccccc1Br)c1cccc([N+](=O)[O-])c1 | . | . | . | 5 | . | . | . | . | . | . | .
COCCn1c(C)cc(C(=O)CSc2nnc(C)s2)c1C | 10 | 19 | 2 | 6 | 46 | 50* | 41 | 38 | 80* | 81* | 56*
CCC(=NO)c1ccc(O)c(OC)c1 | . | . | . | 1 | . | . | . | . | . | . | .
O=C(Nc1sc2c(c1C(=O)O)CCC2)c1cccc(Cl)c1 | 95* | -11 | 0 | 9 | 97* | 68* | 96* | 99* | 102* | 95* | 98*
O=C(Nc1ccc(F)cc1F)c1noc2c1CCC2 | 17 | 14 | -3 | 6 | 44 | 53* | 28 | 39 | 77* | 69* | 16
O=[N+]([O-])c1ccc(C=Nn2cn[nH]c2=S)cc1 | . | . | . | 4 | . | . | . | . | . | . | .
CCNc1nc(Oc2ccc(=O)n(C)n2)nc(N2CCOCC2)n1 | 2 | 21 | 1 | 3 | -26 | -10 | . | . | . | . | .
COc1cccc(C(=O)O/N=C(\N)c2ccc([N+](=O)[O-])cc2)c1 | -13 | 14 | 1 | 0 | 18 | 38 | . | . | . | . | .
Cc1ccc(-c2noc(COC(=O)c3ccco3)n2)cc1 | 63* | 15 | -1 | 0 | 78* | 68* | 76* | 76* | 95* | 72* | 68*
COc1cccc(C=Nn2c(=O)[nH]c3ccccc32)c1OC | . | . | . | 4 | . | . | . | . | . | . | .
Cc1ccc(C=Nn2c(C)nnc2C)o1 | . | . | . | 3 | . | . | . | . | . | . | .
CCc1ccc(NC(=O)c2cnn(-c3ccccc3)c2C)cc1 | 41 | 22 | 0 | 5 | 59* | 76* | 2 | 45 | 50* | 69* | 8
CCOC(=O)N1CCC(N2C(=O)c3ccc(C(=O)NCCC(C)C)cc3C2=O)CC1 | 5 | 10 | 2 | 0 | -17 | 2 | . | . | . | . | .
COc1ccc(C)cc1S(=O)(=O)N(CC(=O)Nc1cc([N+](=O)[O-])ccc1C)c1ccc(C)c(C)c1 | -12 | 23 | 3 | 5 | -13 | -2 | . | . | . | . | .
SMILES | SENP8 block-1 | SENP8 block-2 | SENP1 FRET inh | UCH37 DUB inh | SENP6 inh | SENP7 inh | SENP8 confirm | SENP6 conf | SENP7 conf | Casp3 SENP sel | SENP luc ctr
COc1ccc(-c2ccc3ccccc3n2)cc1 | 93* | -417 | 2 | -66 | 94* | 99* | 92* | 97* | 101* | 95* | 74*
CC1=CCCC2C(C=C(C)CC1)OC(=O)C2CN1CCCCC1 (centres undefined) | . | . | . | 1 | . | . | . | . | . | . | .
COc1cccc(N=Nc2c(C)[nH]n(-c3ccccc3)c2=O)c1 | 7 | 29 | 6 | 7 | 1 | 1 | . | . | . | . | .
CCn1cc(/C=C/C(=O)Nc2ccc(C)cc2Br)cn1 | -4 | 14 | 1 | 1 | -22 | -10 | . | . | . | . | .
COc1ccc(N=Cc2c(O)[nH]c3ccccc23)cc1 | 66* | 11 | -42 | 6 | 28 | 68* | 2 | 83* | 99* | 76* | 18
CCOc1cccc(C=NN2C(=O)CSC2=S)c1O | . | . | . | 10 | . | . | . | . | . | . | .
O=C(O)c1ccc(-c2ccc(OS(=O)(=O)c3ccccc3F)cc2)cc1 | 41 | 14 | -17 | 4 | 57* | 8 | 44 | 42 | 60* | 11 | 6
Cc1nc(NC(=O)c2ccc3c(c2)OCO3)ccc1Br | 74* | 2 | 1 | 2 | 81* | 77* | -1 | 72* | 89* | 73* | 12
CCCCN(C)C(=O)c1cc2cc3ccc(OC)cc3nc2s1 | 91* | -334 | 1 | -77 | 91* | 95* | 91* | 97* | 101* | 96* | 54*
N/C(=N\OC(=O)c1ccccc1[N+](=O)[O-])c1ccccn1 | 42 | -2 | 1 | . | 54* | 61* | 65* | 61* | -7 | 86* | 66*
Cc1cc(=O)[nH]c(N=NC(=NNc2ccc(O)cc2)c2ccccc2)n1 | . | . | . | 7 | . | . | . | . | . | . | .
CCOc1cccc(-c2c(C(=O)NN=Cc3c(F)cccc3Cl)nnn2-c2nonc2N)c1 | . | . | . | 1 | . | . | . | . | . | . | .
c1ccc2c(Nc3nnc(-c4ccncc4)s3)cccc2c1 | 46 | -105 | -2 | 3 | 61* | 3 | 15 | 51* | 81* | 48 | 5
COc1cccc(C(=O)Nc2ccc3c(c2)C(=O)NC3=O)c1 | 51* | -355 | -3 | -4 | 58* | 55* | -27 | 34 | 29 | 31 | -4
CN(C)c1ccc(N=Cc2nc(-c3ccccc3)oc2OC(=O)c2cccc(Br)c2)cc1 | 49 | 8 | -27 | 4 | 78* | 47 | -23 | 10 | 16 | 36 | 27
CCC(CC)C(=O)Nc1cccc(C(C)=NNC(=O)c2c(Br)cnn2C)c1 | . | . | . | 5 | . | . | . | . | . | . | .
COc1ccc2nc(NC(=O)c3cccs3)sc2c1 | 94* | 12 | 1 | -153 | 96* | 97* | 2 | 4 | -3 | 10 | 17
